Source: PMC9299185 (Pest Management Science, 2021)
Like-named read-outs stand apart in the source and are kept apart here.

Columns and labels:
[1] = target: T1, honey bee CYP9Q3 (Apis mellifera, UniProt A0A7M7LMV1); test: Fluorescence-based BOMFC probe assay with recombinantly expressed CYP9Q3; assay type: biochemical; details: for Hill slope CYP9Q3: fungicides
T1 sequence (A0A7M7LMV1 1-517): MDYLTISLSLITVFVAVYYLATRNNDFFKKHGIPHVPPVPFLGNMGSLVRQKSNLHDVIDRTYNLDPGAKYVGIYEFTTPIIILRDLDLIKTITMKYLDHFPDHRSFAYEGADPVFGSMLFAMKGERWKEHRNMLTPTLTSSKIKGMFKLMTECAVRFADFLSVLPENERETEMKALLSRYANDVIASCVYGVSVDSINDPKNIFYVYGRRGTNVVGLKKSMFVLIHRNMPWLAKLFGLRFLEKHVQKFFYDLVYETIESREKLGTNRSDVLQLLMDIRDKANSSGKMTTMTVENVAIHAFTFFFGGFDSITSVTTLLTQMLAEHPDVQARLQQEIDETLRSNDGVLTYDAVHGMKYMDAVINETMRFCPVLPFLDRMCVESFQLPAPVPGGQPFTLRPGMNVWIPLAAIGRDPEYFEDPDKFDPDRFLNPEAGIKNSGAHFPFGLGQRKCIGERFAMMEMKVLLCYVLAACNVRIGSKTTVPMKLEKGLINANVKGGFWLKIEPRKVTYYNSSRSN
T1 sequence (A0A8U1CY41 1-694 partner): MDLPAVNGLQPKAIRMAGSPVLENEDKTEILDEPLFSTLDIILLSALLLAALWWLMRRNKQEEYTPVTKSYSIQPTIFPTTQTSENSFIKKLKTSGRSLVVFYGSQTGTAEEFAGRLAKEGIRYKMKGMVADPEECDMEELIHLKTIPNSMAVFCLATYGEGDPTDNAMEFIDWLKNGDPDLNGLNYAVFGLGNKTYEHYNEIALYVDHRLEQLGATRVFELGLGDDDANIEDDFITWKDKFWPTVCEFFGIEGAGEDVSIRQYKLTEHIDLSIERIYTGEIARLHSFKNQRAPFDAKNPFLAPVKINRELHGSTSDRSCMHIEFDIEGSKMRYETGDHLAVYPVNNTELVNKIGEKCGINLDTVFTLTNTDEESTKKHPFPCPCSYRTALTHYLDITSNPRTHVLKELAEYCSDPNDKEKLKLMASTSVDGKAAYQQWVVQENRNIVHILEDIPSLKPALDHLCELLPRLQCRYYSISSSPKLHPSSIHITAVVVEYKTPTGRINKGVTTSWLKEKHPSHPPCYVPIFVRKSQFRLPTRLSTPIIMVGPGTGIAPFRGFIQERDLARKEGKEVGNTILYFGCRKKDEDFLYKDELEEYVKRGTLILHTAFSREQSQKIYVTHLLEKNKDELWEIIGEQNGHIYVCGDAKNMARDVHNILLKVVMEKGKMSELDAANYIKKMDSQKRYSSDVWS

[2] = target: T2, honey bee CYP9Q2 (Apis mellifera, UniProt A0A7M7R6F2); test: Fluorescence-based BOMFC probe assay with recombinantly expressed CYP9Q2; assay type: biochemical; details: for Hill slope CYP9Q2: fungicides
T2 sequence (A0A7M7R6F2 1-532): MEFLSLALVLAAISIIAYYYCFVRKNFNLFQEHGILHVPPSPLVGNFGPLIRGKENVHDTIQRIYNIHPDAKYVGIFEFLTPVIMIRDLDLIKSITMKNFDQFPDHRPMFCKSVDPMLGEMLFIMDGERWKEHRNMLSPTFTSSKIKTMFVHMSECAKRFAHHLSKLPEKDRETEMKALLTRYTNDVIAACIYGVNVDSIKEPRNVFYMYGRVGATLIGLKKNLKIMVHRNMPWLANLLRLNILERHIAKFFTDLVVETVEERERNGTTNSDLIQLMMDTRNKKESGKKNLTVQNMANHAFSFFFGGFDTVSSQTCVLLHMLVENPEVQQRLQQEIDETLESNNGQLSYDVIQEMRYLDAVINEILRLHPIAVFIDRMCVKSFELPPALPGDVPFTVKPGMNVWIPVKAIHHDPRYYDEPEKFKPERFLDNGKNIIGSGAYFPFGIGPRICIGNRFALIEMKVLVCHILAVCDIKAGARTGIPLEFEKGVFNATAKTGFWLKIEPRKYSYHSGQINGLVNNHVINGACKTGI
T2 sequence (A0A8U1CY41 1-694 partner): T1 sequence (A0A8U1CY41 1-694 partner)

[3] = system: Drosophila melanogaster Empty × Hsp70 (reference control strain); test: Drosophila diet overlay bioassay, control strain; assay type: in vivo; details: Empty × Hsp70 adults
Outline: (§1)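 F1 adults came from crossing UAS strains carrying honey bee CYP9Q2 or CYP9Q3, or a control strain lacking the transgene, with a GAL4-Hsp70 driver. Flies were heat-shocked at 37 °C three times for 30 min the day before, then again just before testing. The test compound in acetone was diluted 1:2 in water with 0.1% (w/v) Triton X-100 and spread over artificial diet. Mortality was scored at 48 h. Values came from probit analysis; resistance ratio = transgenic LD50 / control LD50.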

[4] = target: T3, honey bee CYP6AQ1 (Apis mellifera, UniProt F1DPP0); test: Fluorescence-based BOMFC probe assay with recombinantly expressed CYP6AQ1; assay type: biochemical; details: for inhibition of CYP6AQ1-mediated BOMFC metabolism: 100 μM
T3 sequence (F1DPP0 1-514): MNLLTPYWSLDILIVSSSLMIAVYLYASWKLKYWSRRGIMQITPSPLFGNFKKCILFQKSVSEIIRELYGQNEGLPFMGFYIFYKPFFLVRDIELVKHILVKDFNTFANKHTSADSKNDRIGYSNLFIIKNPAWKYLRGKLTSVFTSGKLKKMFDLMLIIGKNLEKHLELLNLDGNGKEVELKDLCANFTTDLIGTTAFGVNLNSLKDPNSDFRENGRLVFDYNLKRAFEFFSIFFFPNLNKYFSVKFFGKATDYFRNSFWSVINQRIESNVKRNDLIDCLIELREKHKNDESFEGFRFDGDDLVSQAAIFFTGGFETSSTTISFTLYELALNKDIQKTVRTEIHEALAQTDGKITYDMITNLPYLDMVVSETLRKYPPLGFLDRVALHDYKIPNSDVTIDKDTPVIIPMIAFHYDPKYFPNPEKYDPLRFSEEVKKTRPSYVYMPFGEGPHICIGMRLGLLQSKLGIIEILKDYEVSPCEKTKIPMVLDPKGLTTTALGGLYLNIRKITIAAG
T3 sequence (A0A8U1CY41 1-694 partner): T1 sequence (A0A8U1CY41 1-694 partner)

[5] = system: transgenic Drosophila melanogaster CYP9Q2 × Hsp70; test: Drosophila diet overlay bioassay, strain expressing honey bee CYP9Q2; assay type: in vivo; details: for LD50 48 h: CYP9Q2 × Hsp70 adults, diet overlay; for RR (resistance ratio): LD50 of CYP9Q2 × Hsp70 divided by LD50 of Empty × Hsp70; for Slope: probit analysis, CYP9Q2 × Hsp70
Outline: as §1

[6] = system: transgenic Drosophila melanogaster CYP9Q3 × Hsp70; test: Drosophila diet overlay bioassay, strain expressing honey bee CYP9Q3; assay type: in vivo; details: for LD50 48 h: CYP9Q3 × Hsp70 adults, diet overlay; for RR (resistance ratio): LD50 of CYP9Q3 × Hsp70 divided by LD50 of Empty × Hsp70; for Slope: probit analysis, CYP9Q3 × Hsp70
Outline: as §1

[7] = system: Apis mellifera worker bees; details: honey bee, reported value; cited from earlier work
[8] = Honey bee acute contact toxicity and synergism study; assay type: in vivo, Apis mellifera; details: female, Apis mellifera (honey bee), in vivo, topical, honey bee mortality
Outline: (§2)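 OECD 214 acute contact test, modified for the synergist. Mixed-age workers came from the honey super of three queen-right colonies untreated for at least 6 months. Propiconazole was applied at 10 μg/bee. Controls received acetone or propiconazole alone. Mortality was scored at 48 h. Groups were compared by unpaired t-test (P < 0.01), with SEM shown.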

[9] = system: Apis mellifera worker bees; test: as above; assay type: in vivo; details: for effect of propiconazole pretreatment on acute contact toxicity: 10 μg/bee propiconazole 1 h prior to insecticide application
Outline: as §2

[10] = target: T1, honey bee CYP9Q3; details: BOMFC probe, ref Haas et al. (2021)[33], cited from earlier work
[11] = target: T2, honey bee CYP9Q2; details: BOMFC probe, ref Haas et al. (2021)[33], cited from earlier work
[12] = IC50 CYP9Q3, fungicides, BOMFC probe
[13] = IC50 CYP9Q2, fungicides, BOMFC probe
[14] = IC50 CYP9Q3, diamides, BOMFC probe 6.5 μM
[15] = IC50 CYP9Q2, diamides, BOMFC probe 15 μM
[16] = highest concentration tested, 100 μM

Cc1cc(C2CC2)nc(Nc2ccccc2)n1 [Cyprodinil]
IC50 [1, 12]: > 10000 nM | IC50 [2, 13]: > 10000 nM

CNC(=O)c1cc(Cl)cc(C)c1NC(=O)c1cc(Br)nn1-c1ncccc1Cl [Chlorantraniliprole]
LD50 48 h [3]: 22.2 ppm | IC50 [1, 14]: 17400 nM | IC50 [4]: > 100000 nM | inhibition of CYP6AQ1-mediated BOMFC metabolism [4]: not inhibited | LD50 48 h [5]: 96.2 ppm | RR (resistance ratio) [5]: 4.34 | Slope [5]: 1.74 | LD50 48 h [6]: 155 ppm | RR (resistance ratio) [6]: 6.99 | Slope [6]: 2.86 | LD50 [7]: > 4 μg/bee | mortality at 48 h ([8]; 0.2 μg/bee, topical 0.2 μg/bee CPR alone, 48 h): 3.6% | mortality at 48 h ([8]; 2 μg/bee, topical 2 μg/bee CPR alone, 48 h, ± SEM, n = 3): 12% | mortality at 48 h ([8]; topical application of 2 μg/bee and 0.2 μg/bee CPR alone): < 15% | effect of propiconazole pretreatment on acute contact toxicity [9]: significantly increased | IC50 [2, 15]: 93400 nM

CC1COC(Cn2cncn2)(c2ccc(Oc3ccc(Cl)cc3)cc2Cl)O1 (centres unmarked) [Difenoconazole, difenoconazole]
IC50 [1, 12]: 32 nM | IC50 ([1]; IC50 CYP9Q3, lowest IC50 value): ~30 nM | Hill slope CYP9Q3 ([1]; BOMFC probe): −1.02 | IC50 [2, 13]: 33 nM | IC50 ([2]; IC50 CYP9Q2, lowest IC50 value): ~30 nM | Hill slope CYP9Q2 ([2]; BOMFC probe): −0.81

O=C(Nc1ccccc1-c1ccc(Cl)cc1)c1cccnc1Cl [Boscalid, boscalid]
IC50 [1, 12]: 4130 nM | Hill slope CYP9Q3 ([1]; BOMFC probe): −1.05 | IC50 [2, 13]: > 10000 nM

N#CC(CCc1ccc(Cl)cc1)(Cn1cncn1)c1ccccc1 (centres unmarked) [Fenbuconazole, fenbuconazole]
IC50 [1, 12]: 58 nM | Hill slope CYP9Q3 ([1]; BOMFC probe): −0.86 | IC50 [2, 13]: 41 nM | Hill slope CYP9Q2 ([2]; BOMFC probe): −0.67

CCCC1COC(Cn2cncn2)(c2ccc(Cl)cc2Cl)O1 (centres unmarked) [Propiconazole, propiconazole]
Hill slope CYP9Q3 [10]: −1.10 | IC50 ([10]; read-out: IC50 CYP9Q3): 72 nM | Hill slope CYP9Q2 [11]: −0.88 | IC50 ([11]; read-out: IC50 CYP9Q2): 151 nM | effect on control bees ([9]; propiconazole only, 10 μg/bee, test period 48 h): remained unaffected

N#Cc1c(Cl)c(Cl)c(Cl)c(C#N)c1Cl [Chlorothalonil, chlorothalonil]
IC50 [1, 12]: > 10000 nM | IC50 [2, 13]: > 10000 nM

COC(=O)N(OC)c1ccccc1COc1ccn(-c2ccc(Cl)cc2)n1 [Pyraclostrobin, pyraclostrobin]
IC50 [1, 12]: 7840 nM | Hill slope CYP9Q3 ([1]; BOMFC probe): −0.56 | IC50 [2, 13]: > 10000 nM

CC(C)NC(=O)N1CC(=O)N(c2cc(Cl)cc(Cl)c2)C1=O [Iprodione, iprodione]
IC50 [1, 12]: > 10000 nM | IC50 [2, 13]: > 10000 nM

Cc1cc(C(F)(C(F)(F)F)C(F)(F)F)ccc1NC(=O)c1cccc(I)c1C(=O)NC(C)(C)CS(C)(=O)=O [Flubendiamide, flubendiamide]
LD50 48 h [3]: 147 ppm | IC50 [1, 14]: > 100000 nM | interaction with BOMFC metabolism by CYP9Q3 [1, 16]: did not show any obvious interaction | IC50 [4]: > 100000 nM | inhibition of CYP6AQ1-mediated BOMFC metabolism [4]: did not show any obvious interaction | LD50 48 h [5]: 253 ppm | RR (resistance ratio) [5]: 1.73 | Slope [5]: 4.62 | LD50 48 h [6]: 179 ppm | RR (resistance ratio) [6]: 1.23 | Slope [6]: 6.97 | mortality at 48 h ([8]; 100 μg/bee, FLB doses of 100 μg/bee, acute contact): < 5% | effect of propiconazole pretreatment on acute contact toxicity [9]: not influenced | IC50 [2, 15]: > 100000 nM | interaction with BOMFC metabolism by CYP9Q2 [2, 16]: did not show any obvious interaction

CC1(C)CCC(Cc2ccc(Cl)cc2)C1(O)Cn1cncn1 (centres unmarked) [Metconazole, metconazole]
IC50 [1, 12]: 57 nM | Hill slope CYP9Q3 ([1]; BOMFC probe): −1.03 | IC50 [2, 13]: 33 nM | Hill slope CYP9Q2 ([2]; BOMFC probe): −0.6
